Experimental data as given in ChEMBL document CHEMBL3739347, “Tubulin modulating antifungal and antiproliferative pyrazinone derivatives” (Bioorg Med Chem, 2016).

Assays:
[1] = test system: Botrytis cinerea; assay: Antifungal activity against Botryotinia fuckeliana infected in orange pixie tomato seedlings at 10 ppm relative to control; assay type: functional
How it was run: (§1)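 Orange Pixie tomato seedlings sprayed to run-off with test suspension, then inoculated next day with a Botryotinia fuckeliana spore suspension. Kept saturated at 20 °C for 48 h, then 1 more day at 24 °C in a growth chamber before rating. Rates in ppm. Expressed as percent control relative to untreated control plants.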

[2] = test system: Puccinia triticina; assay: Antifungal activity against Puccinia recondita f. sp. tritici infected in wheat seedlings at 10 ppm relative to control; assay type: functional
How it was run: (§2)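 Test suspension sprayed to run-off on Stevens wheat seedlings. Next day inoculated with a Puccinia recondita f. sp. tritici spore suspension. Held 24 h in a saturated atmosphere at 20 °C, then 7 days in a 20 °C growth chamber before disease rating. Rates in ppm. Given as percent control versus untreated control plants.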

[3] = test system: Botrytis cinerea; assay: Antifungal activity against Botryotinia fuckeliana infected in orange pixie tomato seedlings at 40 ppm relative to control; assay type: functional; how it was run: as §1
[4] = test system: Botrytis cinerea; assay: Antifungal activity against Botryotinia fuckeliana infected in orange pixie tomato seedlings at 200 ppm relative to control; assay type: functional; how it was run: as §1
[5] = test system: Parastagonospora nodorum; assay: Antifungal activity against Stagonospora nodorum infected in wheat seedlings at 10 ppm relative to control; assay type: functional
How it was run: (§3)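 Wheat seedlings, treated the day before, inoculated with a Stagonospora nodorum spore suspension. Held in a saturated atmosphere at 20 °C for 48 h, then 5 days in a growth chamber at 22 °C, then disease rated. Rates in ppm. Scored as percent control relative to untreated control plants.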

[6] = test system: Puccinia triticina; assay: Antifungal activity against Puccinia recondita f. sp. tritici infected in wheat seedlings at 200 ppm relative to control; assay type: functional; how it was run: as §2
[7] = test system: Parastagonospora nodorum; assay: Antifungal activity against Stagonospora nodorum infected in wheat seedlings at 200 ppm relative to control; assay type: functional; how it was run: as §3
[8] = test system: Puccinia triticina; assay: Antifungal activity against Puccinia recondita f. sp. tritici infected in wheat seedlings at 40 ppm relative to control; assay type: functional; how it was run: as §2
[9] = test system: Parastagonospora nodorum; assay: Antifungal activity against Stagonospora nodorum infected in wheat seedlings at 40 ppm relative to control; assay type: functional; how it was run: as §3
[10] = test system: Puccinia triticina; assay: Antifungal activity against Puccinia recondita f. sp. tritici infected in wheat seedlings at 2 ppm relative to control; assay type: functional; how it was run: as §2
[11] = test system: Parastagonospora nodorum; assay: Antifungal activity against Stagonospora nodorum infected in wheat seedlings at 2 ppm relative to control; assay type: functional; how it was run: as §3
[12] = Antiproliferative activity against human Rhabdomyosarcoma cells after 96 hrs by MTS assay; assay type: functional, cell-based; conditions: Rhabdomyosarcoma cell
How it was run: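 Rhabdomyosarcoma cells (ATCC CCL-136) seeded at 10,000 cells/well and allowed to adhere 1–3 h. Medium then replaced with compound-containing medium over a concentration range. Grown 96 h at 37 °C, 5% CO2. Viable cells read by MTS/PMS formazan after 3–4 h at 37 °C, absorbance 490 nm. Data normalized to solvent-only wells; IC50 in nM.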

[13] = test system: Botrytis cinerea; assay: Antifungal activity against Botryotinia fuckeliana infected in orange pixie tomato seedlings at 2 ppm relative to control; assay type: functional; how it was run: as §1

SMILES | Activity [1] [%] | Activity [2] [%] | Activity [3] [%] | Activity [4] [%] | Activity [5] [%] | Activity [6] [%] | Activity [7] [%] | Activity [8] [%] | Activity [9] [%] | Activity [10] [%] | Activity [11] [%] | IC50 [12] [nM] | Activity [13] [%]
CC[C@H](C)Cn1c(-c2c(F)cccc2F)c(Cl)nc(-n2nc(C)cc2C)c1=O | 0 | 0 | 0 | 0 | 0 | 73 | 0 | 22 | 0 | – | – | – | –
CC(C)Cn1c(-c2c(F)cccc2F)c(Cl)nc(-c2cnccn2)c1=O | 83 | 0 | 98 | 98 | 0 | 99 | 98 | 89 | 0 | – | – | – | –
CC[C@H](C)Cn1c(-c2c(F)cc(OCCCNC)cc2F)c(Cl)nc(-n2cccn2)c1=O.Cl | 99 | 99 | 99 | 100 | 33 | 100 | 100 | 100 | 88 | 68 | 0 | 0.6 | 21
CCC(C)Cn1c(-c2c(F)cc(F)cc2F)c(Cl)nc(-n2cccn2)c1=O (stereo not drawn) | 100 | 100 | 100 | 100 | 98 | 100 | 100 | 100 | 100 | 89 | 0 | – | 100
CC(C)Cn1c(-c2ccc(F)cc2Cl)c(Cl)nc(-n2cccn2)c1=O | 100 | 100 | 100 | 100 | 99 | 100 | 100 | 100 | 100 | 83 | 0 | – | 100
CC[C@H](C)Cn1c(-c2c(F)cc(OC)cc2F)c(Cl)nc(-n2cccn2)c1=O | 99 | 100 | 99 | 99 | 100 | 100 | 100 | 100 | 100 | 99 | 69 | 10 | 99
CC(=O)Nc1nc(Cl)c(-c2c(F)cccc2F)n(CC(C)C)c1=O | 15 | 0 | 92 | 99 | 0 | 99 | 0 | 90 | 0 | – | – | – | –
CC(C)Cn1c(-c2c(F)cccc2F)c(Cl)nc(-c2cn(C)cn2)c1=O | 0 | 0 | 99 | 100 | 0 | 99 | 97 | 97 | 67 | 0 | 0 | – | 0
O=c1c(-n2cccn2)nc(Cl)c(-c2c(F)cc(F)cc2F)n1C1CCCCC1 | 99 | 89 | 99 | 99 | 73 | 99 | 100 | 97 | 99 | – | – | – | –
